Results reported in ChEMBL document CHEMBL4396929, “Discovery and development of substituted thiadiazoles as inhibitors of Staphylococcus aureus Sortase A” (Bioorg Med Chem, 2019).
Calls of active or inactive are those of the source. The rule behind the calls is not given here.

Tests used:
Staphylococcus aureus [1] = assay: Growth inhibition of Staphylococcus aureus CCUG 17621 measured after 18 to 24 hrs by broth microdilution assay; format: organism-based
Sortase A [2] = biological target: T1, Sortase A (Staphylococcus aureus, UniProt Q9S446); assay: Inhibition of recombinant Staphylococcus aureus wild type truncated C-terminal His6 tagged Srt A using Abz-Leu-Pro-Glu-Thr-Gly-Lys(Dnp)-NH2 as substrate preincubated for 15 mins followed by substrate addition measured after 60 mins by FRET assay
T1 sequence (Q9S446 whole entry): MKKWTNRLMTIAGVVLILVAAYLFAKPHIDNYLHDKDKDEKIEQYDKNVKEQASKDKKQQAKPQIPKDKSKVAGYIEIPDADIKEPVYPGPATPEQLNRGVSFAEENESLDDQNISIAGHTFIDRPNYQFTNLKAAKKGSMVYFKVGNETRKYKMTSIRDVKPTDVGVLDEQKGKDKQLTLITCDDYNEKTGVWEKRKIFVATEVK

[3] = biological target: T2, Sortase A (Staphylococcus aureus) (UniProt Q9S446); assay: (§1) Inhibition of recombinant Staphylococcus aureus wild type truncated C-terminal His6 tagged Srt A using Abz-Leu-Pro-Glu-Thr-Gly-Lys(Dnp)-NH2 as substrate preincubated for 30 mins followed by substrate addition measured after 60 mins by FRET assay in presence of 0.5 mM reducing agent, DTT
T2 sequence (whole entry): T1 sequence (Q9S446 whole entry)

[4] = biological target: T2, Sortase A (Staphylococcus aureus); assay: Binding affinity to Staphylococcus aureus SrtA by ligand based 1D CPMG relaxation dispersion NMR analysis
Procedure, shortened: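 Ligand-observed 1D NMR: spectrum of ligand alone, then ligand with SrtA, acquired after a delay acting as a T2 filter. Binding is scored as a drop in ligand signal intensity.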

Escherichia coli = assay: Growth inhibition of Escherichia coli CCUG 17620 measured after 18 to 24 hrs by broth microdilution assay; format: organism-based; conditions: in vitro
Staphylococcus aureus [5] = assay: Growth inhibition of Staphylococcus aureus CCUG 15915 measured after 18 to 24 hrs by broth microdilution assay; format: organism-based
[6] = biological target: T2, Sortase A (Staphylococcus aureus); assay: Inhibition of recombinant Staphylococcus aureus wild type truncated C-terminal His6 tagged Srt A at 200 uM using Abz-Leu-Pro-Glu-Thr-Gly-Lys(Dnp)-NH2 as substrate preincubated for 15 mins followed by substrate addition measured after 60 mins by FRET assay relative to control
Procedure, shortened: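 FRET read-out: cleavage of the internally quenched substrate relieves Dnp quenching of the Abz fluorophore, and the resulting fluorescence reports SrtA activity. Compound at 200 µM, 15 min preincubation with enzyme. Inhibition reported as mean ± SD, n = 3.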

[7] = biological target: T2, Sortase A (Staphylococcus aureus); assay: Covalent ligand binding to recombinant Staphylococcus aureus wild type truncated C-terminal His6 tagged SrtA assessed as enzyme modifications by measuring aminothiadiazolyl-thio (+130.96119 Da, +C2HN3S2) and nitrobenzyl-thio (+167.00410, +C7H5NO2S) fragments at 200 uM by LCMS analysis
[8] = biological target: T2, Sortase A (Staphylococcus aureus); assay: Inhibition of recombinant Staphylococcus aureus wild type truncated C-terminal His6 tagged Srt A at 167 uM using Abz-Leu-Pro-Glu-Thr-Gly-Lys(Dnp)-NH2 as substrate preincubated for 15 mins followed by substrate addition measured after 60 mins by FRET assay relative to control
Procedure, shortened: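 FRET activity assay with an internally quenched substrate. Cleavage by SrtA separates the Abz donor from the Dnp quencher, and the increase in fluorescence is read. Compound at 167 µM with 15 min incubation. Percent inhibition is given as mean ± SD, n = 2.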

[9] = biological target: T2, Sortase A (Staphylococcus aureus); assay: Reversible ligand binding to Staphylococcus aureus SrtA using (Abz-Leu-Pro-Glu-Thr-Gly-Lys(Dnp)-NH2 as substrate by NMR competitive displacement analysis
Procedure, shortened: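 Ligand-observed CPMG NMR uses a delay acting as a T2 filter. Spectra are taken of the ligand alone, then after SrtA is added, then after a known binder is added to compete for the site. Recovery of the ligand signal marks reversible, competitive binding.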

[10] = biological target: T2, Sortase A (Staphylococcus aureus); assay: Binding affinity to Staphylococcus aureus 15N-labeled SrtA by protein based 2D SOFAST-HMQC NMR analysis
[11] = biological target: T2, Sortase A (Staphylococcus aureus); assay: Inhibition of recombinant Staphylococcus aureus wild type truncated C-terminal His6 tagged Srt A at 200 uM using Abz-Leu-Pro-Glu-Thr-Gly-Lys(Dnp)-NH2 as substrate preincubated for 6.3 hrs followed by substrate addition measured after 60 mins by FRET assay relative to control
[12] = biological target: T2, Sortase A (Staphylococcus aureus); assay: Covalent ligand binding to recombinant Staphylococcus aureus wild type truncated C-terminal His6 tagged SrtA assessed as enzyme modifications by measuring nicotinamido-thiadiazolyl thio (+235.98265 Da, +C8H4N4OS2) and nitrobenzyl-thio (+167.00410, +C7H5NO2S) fragments at 200 uM by LCMS analysis
Sortase A [13] = biological target: T1, Sortase A; assay: Inhibition of recombinant Staphylococcus aureus wild type truncated C-terminal His6 tagged Srt A using Abz-Leu-Pro-Glu-Thr-Gly-Lys(Dnp)-NH2 as substrate preincubated for 30 mins followed by substrate addition measured after 60 mins by FRET assay
Sortase A [14] = biological target: T1, Sortase A; assay: as §1
[15] = biological target: T2, Sortase A (Staphylococcus aureus); assay: Irreversible ligand binding to Staphylococcus aureus SrtA using (Abz-Leu-Pro-Glu-Thr-Gly-Lys(Dnp)-NH2 as substrate by competitive binding based 1D CPMG relaxation dispersion NMR analysis
Procedure, shortened: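 Ligand-observed CPMG competition: the ligand–SrtA sample is challenged with a known binder for the same site. Signal recovery indicates displacement and reversible binding; no recovery indicates irreversible binding.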

Row | inhibition [6] [%] | Compound | IC50 (Sortase A [2]) [µM] | Activity [4] | also measured
1 | 18 | CC(=O)Nc1nnc(SCc2cccc([N+](=O)[O-])c2)s1 | – | – | MIC (Staphylococcus aureus [1]): > 256 mg/L; MIC (Escherichia coli): > 256 mg/L; MIC (Staphylococcus aureus [5]): > 256 mg/L
2 | 13 | O=C(Nc1nnc(SCc2cccc([N+](=O)[O-])c2)s1)c1cccnc1 | – | – | –
3 | – | Nc1nnc(Sc2ccc([N+](=O)[O-])c3nonc23)s1 | 6 to 6.2 | Active | inhibition [8]: 101%; inhibition [3]: inactive; Activity [9]: Active; Activity [10]: Active
4 | 13 | Nc1nnc(SCc2ccc3ccccc3c2)s1 | – | – | –
5 | 19 | O=[N+]([O-])c1cccc(CSc2nnc(Br)s2)c1 | – | – | –
6 | 27 | O=[N+]([O-])c1cccc(CSc2nnc(N3CCNCC3)s2)c1 | – | inactive | MIC (Staphylococcus aureus [1]): > 256 mg/L; MIC (Escherichia coli): > 256 mg/L; inhibition [11]: 38%; MIC (Staphylococcus aureus [5]): > 256 mg/L
7 | 0 | Nc1nnc(SCc2ccccc2)s1 | – | inactive | –
8 | 13 | Nc1nnc(SCCc2cccc([N+](=O)[O-])c2)s1 | – | inactive | –
9 | 5 | Nc1nnc(SCc2ccc(F)cc2)s1 | – | inactive | –
10 | 37 | O=[N+]([O-])c1cccc(CSc2nnc(Nc3cccnc3)s2)c1 | – | – | –
11 | 25 | Nc1nnc(Sc2ccccc2)s1 | – | inactive | –
12 | 35 | Nc1nnc(Sc2ccc([N+](=O)[O-])cc2)s1 | – | inactive | IC50 (Sortase A [13]): Not Active
13 | 8 | O=C(Nc1nnc(SCc2cccc([N+](=O)[O-])c2)s1)c1ccncc1 | – | Active | MIC (Staphylococcus aureus [1]): > 256 mg/L; MIC (Escherichia coli): > 256 mg/L; MIC (Staphylococcus aureus [5]): > 256 mg/L
14 | – | O=c1c(O)c(-c2ccc(O)cc2O)oc2cc(O)cc(O)c12 [MORIN] | – | – | IC50 (Sortase A [14]): 19 µM
15 | 2 | N#Cc1ccc(CSc2nnc(N)s2)cc1 | – | inactive | –
16 | 6 | O=C(Nc1nnc(SCc2cccc([N+](=O)[O-])c2)s1)c1ccco1 | – | – | –
17 | – | CC(C)n1c(S)nc2c1c(=O)n(C)c(=O)n2C | 50 | – | Activity [15]: Active
18 | 29 | O=[N+]([O-])c1cccc(CSc2nnc(N3CCOCC3)s2)c1 | – | Active | MIC (Staphylococcus aureus [1]): > 256 mg/L; MIC (Escherichia coli): > 256 mg/L; MIC (Staphylococcus aureus [5]): > 256 mg/L
19 | – | FC(F)(F)c1ccnc(Sc2nc[nH]n2)n1 | 19 | – | –
20 | – | CCSc1c(S)cnn(-c2ccccc2)c1=O | 3 | – | –

Row | Compound | inhibition [6] [%] | IC50 (Sortase A [2]) [µM] | Activity [4] | also measured
21 | Nc1nnc(SCc2ccc([N+](=O)[O-])cc2)s1 | 101 | 26 | Active | MIC (Staphylococcus aureus [1]): > 256 mg/L; inhibition [3]: inactive; MIC (Escherichia coli): > 256 mg/L; MIC (Staphylococcus aureus [5]): > 256 mg/L; Activity [7]: Active
22 | N#Cc1ccccc1CSc1nnc(N)s1 | 1 | 1740 | Active | MIC (Staphylococcus aureus [1]): > 256 mg/L; MIC (Escherichia coli): > 256 mg/L; MIC (Staphylococcus aureus [5]): > 256 mg/L
23 | O=[N+]([O-])c1ccc(CSc2nnc(N3CCOCC3)s2)cc1 | 104 | 9 | Active | –
24 | Nc1nnc(SCc2cccc([N+](=O)[O-])c2)s1 | 11 | 521 | Active | MIC (Staphylococcus aureus [1]): > 256 mg/L; MIC (Escherichia coli): > 256 mg/L; MIC (Staphylococcus aureus [5]): > 256 mg/L
25 | O=C(Nc1nnc(SCc2ccc([N+](=O)[O-])cc2)s1)c1ccncc1 | 99 | 42 | inactive | –
26 | O=C(Nc1nnc(SCc2ccc([N+](=O)[O-])cc2)s1)c1cccnc1 | 100 | 3.8 | inactive | inhibition [3]: inactive; Activity [12]: Active
27 | O=[N+]([O-])c1ccc(CSc2nnc(N3CCNCC3)s2)cc1 | 80 | 71 | Active | –
28 | CC(=O)Nc1nnc(SCc2ccc([N+](=O)[O-])cc2)s1 | 94 | 127 | Active | –
